Results as given in paper PMC5538687 (International Journal of Nanomedicine, 2017).
Where two headings read alike, the source gives them in different places.

Experiments:
mouse FAPα protein = target: T1, mouse FAPα protein (Mus musculus, UniProt P97321); experiment: In vitro protease assay with recombinant FAPα; format: biochemical; conditions: 37°C
T1 sequence (P97321 1-761): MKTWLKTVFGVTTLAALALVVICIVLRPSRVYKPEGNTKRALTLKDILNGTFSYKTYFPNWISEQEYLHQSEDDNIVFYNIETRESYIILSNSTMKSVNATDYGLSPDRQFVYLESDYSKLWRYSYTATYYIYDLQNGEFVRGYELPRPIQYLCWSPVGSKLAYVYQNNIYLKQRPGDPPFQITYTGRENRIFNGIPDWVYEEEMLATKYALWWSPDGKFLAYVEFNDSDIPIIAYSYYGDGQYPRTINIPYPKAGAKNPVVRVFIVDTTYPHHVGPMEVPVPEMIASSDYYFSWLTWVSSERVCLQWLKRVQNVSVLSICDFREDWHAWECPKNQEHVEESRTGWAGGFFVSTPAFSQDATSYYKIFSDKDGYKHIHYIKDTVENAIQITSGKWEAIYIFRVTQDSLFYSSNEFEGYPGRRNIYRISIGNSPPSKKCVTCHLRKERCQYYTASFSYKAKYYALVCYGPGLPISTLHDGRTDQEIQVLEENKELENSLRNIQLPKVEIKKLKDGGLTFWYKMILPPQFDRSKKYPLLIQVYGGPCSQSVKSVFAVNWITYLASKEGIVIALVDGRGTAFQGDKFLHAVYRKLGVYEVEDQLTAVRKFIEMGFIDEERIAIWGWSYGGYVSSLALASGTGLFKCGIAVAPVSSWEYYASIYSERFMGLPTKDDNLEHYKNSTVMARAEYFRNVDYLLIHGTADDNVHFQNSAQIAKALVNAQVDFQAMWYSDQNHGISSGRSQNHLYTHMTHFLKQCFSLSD

[1] = tested on: Eca109 xenograft tumor (FAPα in tumor stroma); format: in vivo, BALB/c-nude mice; conditions: for AUC of ROC curve, ESCC vs healthy mice: 1 hour urine, n=10 per group
In short: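 BALB/c-nude mice aged 4–6 weeks were given 5×10⁶ Eca109 cells s.c. and grown 4 weeks to tumours of 100–300 mm³. Tumour-bearing and age-matched healthy mice (n=10 each) were co-injected via the tail vein with probe nanoparticles (100 μL PBS; 100 or 10 nM by peptide) plus control peptide at the same level. Urine was collected at set times, with 1 h urine used for diagnosis. It was stored at −80°C, diluted 1:10–10² in PBS/1% BSA, and run by ELISA in at least duplicate. ROC analysis was applied.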

Eca109 xenograft tumor = experiment: In vivo imaging and biodistribution; design: species or system BALB/c-nude mice; conditions: 100 μL, 100 nM by peptide, i.v.; 1 hour postinjection

Bio-eGvndneeGffsar-K [5-FAM]-GPGPNQC [marker-MNPs]
Level of cleaved reporter peptides with increasing FAPα concentration (mouse FAPα protein; marker-MNPs 10 nM by peptide, recombinant FAPα 0.1–100 pM, 1 hour, ELISA, n=3 per dose): elevated levels of cleaved reporter peptides were detected by ELISA with increasing concentration of FAPα | Level of cleaved reporter peptides over time (mouse FAPα protein; marker-MNPs treated with 10 nM FAPα): increased over time | Sensitivity ([1]; 10 nM group): 90% | Specificity ([1]; 10 nM group): 97% | AUC of ROC curve, ESCC vs healthy mice ([1]; 10 nM group): 0.97 | Sensitivity ([1]; 100 nM group): 100% | Specificity ([1]; 100 nM group): 100% | AUC of ROC curve, ESCC vs healthy mice ([1]; 100 nM group): 1.0 | Time of peak concentration of cleaved reporter peptide in urine ([1]; 100 nM marker-MNPs i.v., ESCC tumor mice, n=3, ELISA): 60 min | Time at which urinary cleaved reporter dropped to the bottom line ([1]; 100 nM marker-MNPs i.v., ESCC tumor mice, postinjection): 150 min | Urine reporter in healthy mice ([1]; 100 nM marker-MNPs i.v., healthy mice, 0–180 min): not detectable | Ratio of reporter to reporter control, ESCC vs healthy mice ([1]; 1 hour postinjection urine, P<0.0001): significantly higher than in healthy control mice | In vivo fluorescence imaging of tumor-bearing mice vs control (Eca109 xenograft tumor): strong fluorescent activation in the tumor region and bladder
